Experiments:
[1] = molecular target: Serine/threonine-protein kinase TAO2 (Homo sapiens) (UniProt Q9UL54); test: Inhibition of wild-type human partial length TAOK2 (M1 to A320 residues) expressed in HEK293 cells assessed as residual activity at 1000 nM after 30 mins by Kinomescan method relative to control; assay type: cell-based
[2] = molecular target: Mitogen-activated protein kinase kinase kinase kinase 2 (Homo sapiens) (UniProt Q12851); test: Inhibition of wild-type human partial length MAP4K2 (M1 to G318 residues) expressed in HEK293 cells assessed as residual activity at 1000 nM after 30 mins by Kinomescan method relative to control; assay type: cell-based
[3] = molecular target: Mitogen-activated protein kinase kinase kinase 11 (Homo sapiens) (UniProt Q16584); test: Inhibition of wild-type human partial length MLK3 (I77 to W399 residues) expressed in Escherichia coli BL21 assessed as residual activity at 1000 nM after 30 mins by Kinomescan method relative to control
[4] = molecular target: Dual specificity testis-specific protein kinase 1 (Homo sapiens) (UniProt Q15569); test: Inhibition of wild-type human full length TESK1 (R37 to S626 residues) expressed in Escherichia coli BL21 assessed as residual activity at 1000 nM after 30 mins by Kinomescan method relative to control
Sequence of Dual specificity testis-specific protein kinase 1 (Homo sapiens) (Q15569 whole entry, looked up, the tested form may be a part): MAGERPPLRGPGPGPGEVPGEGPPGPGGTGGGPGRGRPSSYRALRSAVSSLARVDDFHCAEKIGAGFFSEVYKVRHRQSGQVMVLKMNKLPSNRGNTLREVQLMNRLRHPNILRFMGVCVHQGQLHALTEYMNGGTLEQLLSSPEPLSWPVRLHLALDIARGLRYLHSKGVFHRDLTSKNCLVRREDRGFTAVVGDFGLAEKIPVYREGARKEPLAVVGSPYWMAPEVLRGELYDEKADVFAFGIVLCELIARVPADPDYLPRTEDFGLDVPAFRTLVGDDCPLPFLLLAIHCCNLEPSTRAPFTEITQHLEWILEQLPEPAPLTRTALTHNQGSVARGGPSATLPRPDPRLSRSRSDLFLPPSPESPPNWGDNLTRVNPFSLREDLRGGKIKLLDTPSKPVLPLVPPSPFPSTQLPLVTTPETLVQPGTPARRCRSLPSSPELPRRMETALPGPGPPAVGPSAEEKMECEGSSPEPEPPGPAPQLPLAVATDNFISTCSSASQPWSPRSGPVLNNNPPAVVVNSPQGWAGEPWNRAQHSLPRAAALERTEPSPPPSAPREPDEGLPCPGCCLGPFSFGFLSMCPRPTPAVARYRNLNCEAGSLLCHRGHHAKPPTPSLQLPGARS

[5] = molecular target: Ribosomal protein S6 kinase alpha-1 (Homo sapiens) (UniProt Q15418); test: Inhibition of wild-type human partial length C-terminal RSK1 kinase domain 2 (P360 to L681 residues) expressed in Escherichia coli BL21 assessed as residual activity at 1000 nM after 30 mins by Kinomescan method relative to control
[6] = molecular target: Serine/threonine-protein kinase 33 (Homo sapiens) (UniProt Q9BYT3); test: Inhibition of wild-type human full length STK33 (M1 to L514 residues) expressed in Escherichia coli BL21 assessed as residual activity at 1000 nM after 30 mins by Kinomescan method relative to control
Sequence of Serine/threonine-protein kinase 33 (Homo sapiens) (Q9BYT3 whole entry, looked up, the tested form may be a part): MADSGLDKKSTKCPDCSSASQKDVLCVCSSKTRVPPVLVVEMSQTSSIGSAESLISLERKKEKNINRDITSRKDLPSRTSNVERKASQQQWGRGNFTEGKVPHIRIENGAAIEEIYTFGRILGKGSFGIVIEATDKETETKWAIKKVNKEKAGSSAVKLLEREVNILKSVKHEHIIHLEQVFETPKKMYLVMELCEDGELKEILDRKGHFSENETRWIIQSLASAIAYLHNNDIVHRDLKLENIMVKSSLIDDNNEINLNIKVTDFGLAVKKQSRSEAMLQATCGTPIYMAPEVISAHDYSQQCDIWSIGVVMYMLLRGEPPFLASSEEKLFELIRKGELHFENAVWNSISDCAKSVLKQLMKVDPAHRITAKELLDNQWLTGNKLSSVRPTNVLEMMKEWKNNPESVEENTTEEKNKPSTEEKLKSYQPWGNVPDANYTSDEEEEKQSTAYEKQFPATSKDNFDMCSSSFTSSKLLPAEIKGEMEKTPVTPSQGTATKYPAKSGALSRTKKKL

[7] = molecular target: Mast/stem cell growth factor receptor Kit (Homo sapiens) (UniProt P10721); test: Inhibition of wild-type human partial length KIT (I571 to D952 residues) expressed in Escherichia coli BL21 assessed as residual activity at 1000 nM after 30 mins by Kinomescan method relative to control
Sequence of Mast/stem cell growth factor receptor Kit (Homo sapiens) (P10721 whole entry, the tested form may be a part, canonical isoform): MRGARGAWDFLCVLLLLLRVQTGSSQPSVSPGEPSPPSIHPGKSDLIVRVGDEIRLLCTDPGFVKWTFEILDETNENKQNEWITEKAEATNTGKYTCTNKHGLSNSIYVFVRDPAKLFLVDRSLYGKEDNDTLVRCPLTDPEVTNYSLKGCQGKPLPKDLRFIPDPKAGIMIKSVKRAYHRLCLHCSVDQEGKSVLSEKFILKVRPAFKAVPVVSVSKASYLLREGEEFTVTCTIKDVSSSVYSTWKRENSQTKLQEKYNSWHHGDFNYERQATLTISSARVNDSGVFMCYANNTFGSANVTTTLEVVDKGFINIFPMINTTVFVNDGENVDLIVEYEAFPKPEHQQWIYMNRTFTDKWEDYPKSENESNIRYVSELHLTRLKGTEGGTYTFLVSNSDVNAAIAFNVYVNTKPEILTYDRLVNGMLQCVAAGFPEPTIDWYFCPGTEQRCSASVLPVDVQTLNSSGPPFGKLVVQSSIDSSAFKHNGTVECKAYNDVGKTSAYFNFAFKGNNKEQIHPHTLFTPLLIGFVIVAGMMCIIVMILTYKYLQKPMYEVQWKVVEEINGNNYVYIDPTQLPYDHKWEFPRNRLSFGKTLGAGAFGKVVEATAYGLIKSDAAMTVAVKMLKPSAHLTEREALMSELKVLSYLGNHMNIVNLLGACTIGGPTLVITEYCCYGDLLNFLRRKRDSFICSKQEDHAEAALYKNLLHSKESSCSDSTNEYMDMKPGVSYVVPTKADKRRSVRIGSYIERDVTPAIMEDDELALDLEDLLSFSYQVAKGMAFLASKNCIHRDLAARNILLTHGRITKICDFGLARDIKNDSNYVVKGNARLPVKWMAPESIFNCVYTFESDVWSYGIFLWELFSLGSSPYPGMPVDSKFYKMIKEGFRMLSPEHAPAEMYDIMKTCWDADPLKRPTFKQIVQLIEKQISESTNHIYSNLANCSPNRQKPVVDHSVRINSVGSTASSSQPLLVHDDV

[8] = system: Phosphatidylinositol 4,5-bisphosphate 3-kinase catalytic subunit alpha isoform (Homo sapiens), P42336 [I800L]; test: Inhibition of human partial length PIK3CA I800L mutant (R108 to N1068 residues) expressed in HEK293 cells assessed as residual activity at 1000 nM after 30 mins by Kinomescan method relative to control; assay type: cell-based
Method in brief: (§1)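 Single-point screen at a fixed 1 µM, run within a 456-kinase DiscoveRx KINOMEscan panel. Each kinase's read-out is Percent Control, i.e. signal relative to a control without compound. Hits were scored by a Percent Control < 35 cut-off, and an S(35) selectivity score was calculated across the non-mutant kinases.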

[9] = molecular target: Tyrosine-protein kinase BTK (Homo sapiens) (UniProt Q06187); test: Inhibition of wild-type human full length BTK (M1 to S659 residues) expressed in HEK293 cells assessed as residual activity at 1000 nM after 30 mins by Kinomescan method relative to control; assay type: cell-based; method in brief: as §1
[10] = molecular target: Protein kinase C iota type (Homo sapiens) (UniProt P41743); test: Inhibition of wild-type human partial length PRKCI (H215 to V587 residues) expressed in HEK293 cells assessed as residual activity at 1000 nM after 30 mins by Kinomescan method relative to control; assay type: cell-based
[11] = molecular target: Myosin light chain kinase (Homo sapiens) (UniProt Q32MK0); test: Inhibition of wild-type human partial length MLCK (D488 to K800 residues) expressed in Escherichia coli BL21 assessed as residual activity at 1000 nM after 30 mins by Kinomescan method relative to control
Sequence of Myosin light chain kinase (Homo sapiens) (Q32MK0 whole entry, the tested form may be a part): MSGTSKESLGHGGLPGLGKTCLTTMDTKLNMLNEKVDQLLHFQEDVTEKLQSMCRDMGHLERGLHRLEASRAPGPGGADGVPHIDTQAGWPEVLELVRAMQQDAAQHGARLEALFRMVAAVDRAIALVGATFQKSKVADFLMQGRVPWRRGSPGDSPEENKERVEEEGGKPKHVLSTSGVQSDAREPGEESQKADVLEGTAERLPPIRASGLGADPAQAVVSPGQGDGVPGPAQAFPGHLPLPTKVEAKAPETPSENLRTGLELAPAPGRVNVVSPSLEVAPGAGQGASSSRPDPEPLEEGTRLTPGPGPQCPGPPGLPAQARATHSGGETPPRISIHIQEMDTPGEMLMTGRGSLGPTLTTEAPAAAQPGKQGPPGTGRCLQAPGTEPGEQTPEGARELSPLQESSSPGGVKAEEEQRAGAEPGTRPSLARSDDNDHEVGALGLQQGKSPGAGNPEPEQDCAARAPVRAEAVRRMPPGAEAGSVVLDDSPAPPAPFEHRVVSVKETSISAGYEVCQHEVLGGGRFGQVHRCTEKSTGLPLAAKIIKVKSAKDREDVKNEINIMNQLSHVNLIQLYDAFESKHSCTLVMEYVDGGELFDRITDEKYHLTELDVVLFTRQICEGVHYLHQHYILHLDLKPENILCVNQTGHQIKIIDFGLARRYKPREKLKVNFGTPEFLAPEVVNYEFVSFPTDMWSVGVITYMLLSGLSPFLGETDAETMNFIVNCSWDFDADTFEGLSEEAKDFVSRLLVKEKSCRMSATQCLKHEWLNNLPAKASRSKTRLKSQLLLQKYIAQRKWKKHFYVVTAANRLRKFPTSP

[12] = molecular target: Tyrosine-protein kinase SYK (Homo sapiens) (UniProt P43405); test: Inhibition of wild-type human partial length SYK (D354 to N635 residues) expressed in Escherichia coli BL21 assessed as residual activity at 1000 nM after 30 mins by Kinomescan method relative to control
[13] = molecular target: Dual specificity protein kinase CLK4 (Homo sapiens) (UniProt Q9HAZ1); test: Inhibition of wild-type human partial length CLK4 (R135 to K481 residues) expressed in Escherichia coli BL21 assessed as residual activity at 1000 nM after 30 mins by Kinomescan method relative to control
Sequence of Dual specificity protein kinase CLK4 (Homo sapiens) (Q9HAZ1 whole entry, looked up, the tested form may be a part, canonical isoform): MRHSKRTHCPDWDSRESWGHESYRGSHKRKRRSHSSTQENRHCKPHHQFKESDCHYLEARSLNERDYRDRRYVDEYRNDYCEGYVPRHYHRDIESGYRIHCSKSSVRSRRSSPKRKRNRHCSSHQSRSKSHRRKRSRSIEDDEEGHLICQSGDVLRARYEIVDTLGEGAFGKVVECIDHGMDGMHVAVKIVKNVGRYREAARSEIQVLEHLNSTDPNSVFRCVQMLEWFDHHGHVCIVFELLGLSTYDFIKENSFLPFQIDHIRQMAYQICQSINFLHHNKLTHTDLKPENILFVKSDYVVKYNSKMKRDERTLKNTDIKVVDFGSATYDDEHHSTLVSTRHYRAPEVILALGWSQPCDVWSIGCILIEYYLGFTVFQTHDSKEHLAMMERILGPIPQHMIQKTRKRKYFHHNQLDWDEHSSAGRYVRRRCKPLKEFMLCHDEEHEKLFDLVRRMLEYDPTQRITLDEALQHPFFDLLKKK

[14] = system: Phosphatidylinositol 4,5-bisphosphate 3-kinase catalytic subunit alpha isoform (Homo sapiens), P42336 [E545K]; test: Inhibition of human partial length PIK3CA E545K mutant (R108 to N1068 residues) expressed in HEK293 cells assessed as residual activity at 1000 nM after 30 mins by Kinomescan method relative to control; assay type: cell-based
Method in brief: (§2)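 KINOMEscan binding panel of 456 kinases, with the test compound at a single concentration of 1 µM. Read-out is Percent Control.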

[15] = molecular target: Cyclin-dependent kinase 15 (Homo sapiens) (UniProt Q96Q40); test: Inhibition of wild-type human full length PFTAIRE2 (M1 to W384 residues) expressed in Escherichia coli BL21 assessed as residual activity at 1000 nM after 30 mins by Kinomescan method relative to control
Sequence of Cyclin-dependent kinase 15 (Homo sapiens) (Q96Q40 whole entry, the tested form may be a part): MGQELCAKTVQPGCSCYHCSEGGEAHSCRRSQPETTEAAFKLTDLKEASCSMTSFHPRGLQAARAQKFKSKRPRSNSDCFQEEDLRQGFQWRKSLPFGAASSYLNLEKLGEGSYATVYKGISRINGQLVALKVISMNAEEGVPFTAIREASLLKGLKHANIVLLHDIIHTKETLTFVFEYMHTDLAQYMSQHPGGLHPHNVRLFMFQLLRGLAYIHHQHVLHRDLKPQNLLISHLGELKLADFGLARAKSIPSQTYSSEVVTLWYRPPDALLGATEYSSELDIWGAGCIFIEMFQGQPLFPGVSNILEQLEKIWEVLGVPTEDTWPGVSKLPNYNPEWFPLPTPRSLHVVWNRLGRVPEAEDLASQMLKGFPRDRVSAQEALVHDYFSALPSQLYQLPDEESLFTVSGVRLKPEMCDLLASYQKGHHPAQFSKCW
Method in brief: (§3)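 Single-concentration screen at 1 µM across a 456-kinase KINOMEscan panel. The read-out is Percent Control for each kinase.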

[16] = molecular target: Tyrosine-protein kinase TXK (Homo sapiens) (UniProt P42681); test: Inhibition of wild-type human partial length TXK (L238 to W527 residues) expressed in Escherichia coli BL21 assessed as residual activity at 1000 nM after 30 mins by Kinomescan method relative to control
[17] = molecular target: Cyclin-dependent kinase 16 (Homo sapiens) (UniProt Q00536); test: Inhibition of wild-type human partial length PCTK1 (G160 to A474 residues) expressed in HEK293 cells assessed as residual activity at 1000 nM after 30 mins by Kinomescan method relative to control; assay type: cell-based
Sequence of Cyclin-dependent kinase 16 (Homo sapiens) (Q00536 whole entry, the tested form may be a part): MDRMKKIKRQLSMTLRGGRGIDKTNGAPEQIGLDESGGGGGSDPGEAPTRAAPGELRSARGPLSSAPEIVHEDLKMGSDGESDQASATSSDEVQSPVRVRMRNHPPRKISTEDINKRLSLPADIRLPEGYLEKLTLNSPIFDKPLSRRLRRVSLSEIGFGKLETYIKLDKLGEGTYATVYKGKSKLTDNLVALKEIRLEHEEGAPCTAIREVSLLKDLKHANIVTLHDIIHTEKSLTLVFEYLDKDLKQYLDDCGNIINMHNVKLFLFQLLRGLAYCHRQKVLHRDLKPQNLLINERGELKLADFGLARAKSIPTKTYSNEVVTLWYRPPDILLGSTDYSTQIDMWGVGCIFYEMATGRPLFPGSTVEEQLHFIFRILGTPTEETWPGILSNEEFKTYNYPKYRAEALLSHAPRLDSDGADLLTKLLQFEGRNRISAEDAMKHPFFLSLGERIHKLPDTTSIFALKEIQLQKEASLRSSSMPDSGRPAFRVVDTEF

[18] = molecular target: Rhodopsin kinase GRK1 (Homo sapiens) (UniProt Q15835); test: Inhibition of wild-type human full length GRK1 (M1 to S563 residues) expressed in HEK293 cells assessed as residual activity at 1000 nM after 30 mins by Kinomescan method relative to control; assay type: cell-based; method in brief: as §3
Sequence of Rhodopsin kinase GRK1 (Homo sapiens) (Q15835 whole entry, the tested form may be a part): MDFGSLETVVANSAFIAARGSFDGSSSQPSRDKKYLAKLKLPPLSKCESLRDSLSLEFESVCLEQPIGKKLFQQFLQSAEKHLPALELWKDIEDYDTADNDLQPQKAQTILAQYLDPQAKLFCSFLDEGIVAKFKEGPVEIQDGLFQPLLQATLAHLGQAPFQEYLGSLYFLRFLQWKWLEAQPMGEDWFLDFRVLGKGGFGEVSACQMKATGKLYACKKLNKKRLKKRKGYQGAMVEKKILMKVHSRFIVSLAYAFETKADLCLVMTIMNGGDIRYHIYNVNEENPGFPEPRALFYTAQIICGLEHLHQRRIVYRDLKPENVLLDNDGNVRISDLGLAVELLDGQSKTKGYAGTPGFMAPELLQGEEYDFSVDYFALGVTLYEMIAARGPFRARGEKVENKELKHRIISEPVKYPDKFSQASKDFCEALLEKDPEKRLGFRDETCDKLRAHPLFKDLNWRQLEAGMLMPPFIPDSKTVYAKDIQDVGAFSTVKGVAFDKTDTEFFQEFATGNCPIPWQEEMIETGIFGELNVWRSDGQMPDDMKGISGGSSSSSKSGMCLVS

[19] = molecular target: Protein-tyrosine kinase 2-beta (Homo sapiens) (UniProt Q14289); test: Inhibition of wild-type human full length PYK2 (M1 to E967 residues) expressed in Escherichia coli BL21 assessed as residual activity at 1000 nM after 30 mins by Kinomescan method relative to control
Method in brief: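 Single-concentration screen at 1 µM against a 456-kinase panel (KINOMEscan). Read-out is Percent Control for each kinase. Across the 403 non-mutant kinases, an S(35) selectivity score was derived as the fraction of kinases with Percent Control < 35.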

[20] = system: Epidermal growth factor receptor (Homo sapiens), P00533 [UNDEFINED MUTATION]; test: Inhibition of human partial length EGFR L747-E749del/A750P mutant expressed in Escherichia coli BL21 assessed as residual activity at 1000 nM after 30 mins by Kinomescan method relative to control; method in brief: as §2

`COc1cc(OC)c(Cl)c(N2Cc3cnc(Nc4ccc(F)cc4)nc3N(C3CCN(C(=O)/C=C/CN(C)C)CC3)C2=O)c1Cl` was tested, and the Activity [1] was 6.2%, the Activity [2] was 100% and the Activity [3] was 83%. For the same molecule, the Activity [4] was 82%, the Activity [5] was 94% and the Activity [6] was 100%. The Activity [7] was 19%, the Activity [8] was 83% and the Activity [9] was 99%. For the same molecule, the Activity [10] was 100%, the Activity [11] was 99% and the Activity [12] was 100%. The Activity [13] was 93%, the Activity [14] was 99% and the Activity [15] was 100%. It also gave an Activity [16] of 99%, an Activity [17] of 100% and an Activity [18] of 79%. The Activity [19] was 91% and the Activity [20] was 96%.

From ChEMBL document CHEMBL4043093, “2-Oxo-3, 4-dihydropyrimido[4, 5-d]pyrimidinyl derivatives as new irreversible pan fibroblast growth factor receptor (FGFR) inhibitors” (Eur J Med Chem, 2017)
